Many of the other results were omitted from the sample, so hits are more common in it than they were.
MPTP block = permeability transition pore inhibition. isolated mouse mitochondria, Ca2+ swelling absorbance, 30 min. inhibition, % at 10 µM. hit rate 1.4% among 360,000;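 active means inhibition of 50% or more, scaled per plate between neutral and stimulator controls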
DTT redox prof = compounds producing H2O2 with reducing agent – biochemical, NIH compound library profiling, artefact control for MLSCN library redox annotation, primary screen | hit rate 0.03% among 200,000 | DTT-dependent redox cycling H2O2, phenol red/HRP absorbance; 100% = 100 µM peroxide control, 0% = buffer | activation, % at 10 µM;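 active means activation of at least 50% relative to the plate's high and low controls in the primary single-dose screen; inactive means activation below 50%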;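 further: compound incubated with DTT at 0.8 mM final as the reducing agent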
Lmaj promast = inhibitors of Leishmania major promastigote growth. Leishmania major promastigotes, resazurin fluorescence viability. inhibition, % at 10 µM. hit rate 9% among 200,000; in the data active means inhibition above about 50%;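 further: promastigotes grown with compound for 44 hours at 28 °C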
T cruzi repl = blocks replication of Trypanosoma cruzi; T. cruzi beta-gal in NIH3T3, luminescence, 90 h; inhibition, % (no concentration beside the values); hit rate 1.4% among 300,000;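 active means mean inhibition across valid replicates above about 55%, limit read from the data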;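 further: signal also drops with host cell toxicity which is not excluded here; higher percent means less beta-gal luminescence so fewer parasites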
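System – NIH/3T3 host cells with β-galactosidase reporter T. cruzi · Doses – single 50 nL compound addition per well in DMSO · Reagent – 5000 T. cruzi trypomastigotes/well · Medium – Low-serum DMEM with 2% FBS · Timing – ≥90 h infection period, 3 h prior cell attachment · Evaluation – parasite load inhibition, % · Technique – GalScreen luminescence, 60 min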
Lipid droplet = modulators of hepatic lipid droplet formation | AML12 mouse hepatocytes, oleate lipid droplets, BODIPY imaging | inhibition, % at 6.5 µM | hit rate 0.4% among 240,000;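 active means lipid droplet intensity inhibited by at least 50%, with more than 500 cells counted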
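material = mouse AML12 hepatocyte cell line, fixed after treatment | also added = 100 µM oleic acid challenge | doses = compound at 6.5 µM only | schedule = overnight exposure | technique = Image-based BODIPY and DAPI two-channel analysis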
Large screens that a line does not name were inactive; ! = not confirmed by another sample.

Cc1ccc(S(=O)(=O)N2CCCC2CNC(=O)C(=O)NCCN2CCOCC2)cc1 (centres undefined)	none (no result: DTT redox prof, Lmaj promast, Lipid droplet)
CSc1sc(C(=O)Nc2ccc(F)cc2F)c2c1C=CCC2	none (no result: DTT redox prof, Lmaj promast)
CC(OC(=O)/C=C/c1cccs1)C(=O)Nc1ccc(C(N)=O)cc1 (centres undefined)	none (no result: DTT redox prof, Lmaj promast, T cruzi repl, Lipid droplet)
O=C(Oc1ccc(Cl)c2cccnc12)c1cccnc1	none (no result: DTT redox prof, Lmaj promast)
COc1ccc(C2(CNC(=O)c3ccc(OC)c([N+](=O)[O-])c3)CCCCC2)cc1OC	Lmaj promast 87
Cc1cccc(N2CCN(C(=O)C(NS(=O)(=O)c3cccs3)c3ccccc3)CC2)c1C (centres undefined)	Lmaj promast 62
O=C(NCCCC1CCCC1)C1CCC(=O)N(Cc2ccc(Cl)cc2)C1 (centres undefined)	none (no result: DTT redox prof, Lmaj promast, Lipid droplet)
O=C(Cc1cccs1)N=Nc1c(O)[nH]c2ccc(Br)cc12	none (no result: DTT redox prof, Lmaj promast, Lipid droplet)
CCN(CC)S(=O)(=O)c1ccc(NC2=NS(=O)(=O)c3ccccc32)cc1	none
O=C(NC1CC1)c1sc2cc(F)ccc2c1Cl	none (no result: DTT redox prof, Lmaj promast, T cruzi repl, Lipid droplet)
O=C(CSc1ccc([N+](=O)[O-])cn1)Nc1cc(C(F)(F)F)ccc1N1CCOCC1	none (no result: DTT redox prof, Lmaj promast)
O=C(CNc1ccc(C(F)(F)F)cc1)Nc1cccc(S(=O)(=O)N2CCCC2)c1	none (no result: DTT redox prof, Lmaj promast, T cruzi repl, Lipid droplet)
O=C(CC12CC3CC(CC(C3)C1)C2)N/N=C/c1ccc([N+](=O)[O-])o1	Lmaj promast 98.6, T cruzi repl 55.2
Nc1ccccc1SCCS(=O)(=O)c1ccc(Cl)cc1	none (no result: DTT redox prof, Lmaj promast, Lipid droplet)
O=C(NCCCN1CCOCC1)C(c1ccccc1)c1ccccc1	none (no result: DTT redox prof, Lmaj promast)
COc1ccccc1NC(=O)Oc1ccc(NC(=O)c2ccco2)cc1	Lmaj promast 52.1 (no result: Lipid droplet)
Cc1ccc(O)c(CNCCNCc2cc(C)ccc2O)c1	none (no result: DTT redox prof, Lmaj promast, Lipid droplet)
COc1ccc(C(=O)Cn2c(C)nc([N+](=O)[O-])c2Br)cc1	none (no result: DTT redox prof, Lmaj promast)
CSc1nc(NCc2ccco2)c2ccccc2n1	Lmaj promast 70
COc1ccc(C(=O)CCC(=O)Nc2cccnc2)cc1	none
COc1cccc(-n2c(SCC(=O)NCc3ccco3)nnc2-c2c[nH]c3ccccc23)c1	Lmaj promast 98
Cc1[nH]n(-c2ccccc2)c(=O)c1N=Nc1ccccc1	Lipid droplet 54
COc1ccc(C)cc1NC(=O)c1ccc([N+](=O)[O-])cc1[N+](=O)[O-]	Lmaj promast 52.5, T cruzi repl 71.1
Nc1nccc(/C=C/c2c(Cl)cccc2Cl)n1	none (no result: DTT redox prof, Lmaj promast)
Cc1cc(C)n(CC(=O)N2c3ccccc3Sc3ccccc32)n1	Lmaj promast 61
CNC(=O)c1cc(NC(=O)CCn2nc(-c3ccc(C)cc3)c3ccccc3c2=O)ccc1OC	none (no result: DTT redox prof, Lmaj promast)
NC(=O)c1sc2nnc(-c3ccccc3)c(-c3ccccc3)c2c1N	none (no result: DTT redox prof, Lmaj promast, T cruzi repl)
COc1ccc(-c2nnc(SCC(=O)O)n2Cc2ccccc2)cc1	none (no result: DTT redox prof, Lmaj promast)
COc1ccc(CSc2nc(C)[nH]c2[N+](=O)[O-])cc1[N+](=O)[O-]	none (no result: DTT redox prof, Lmaj promast)
CN(C)C(CNC(=O)c1cc(S(=O)(=O)N2CCOCC2)ccc1F)c1cccs1 (centres undefined)	none (no result: DTT redox prof, Lmaj promast, T cruzi repl, Lipid droplet)
CCOC(=O)c1c(C)n(C)c2ccc(OCC(O)Cn3nc(C)cc3C)cc12 (centres undefined)	Lmaj promast 86
O=C1NC[C@@H](CCCCN2C[C@H](Cc3ccccc3)N(CCc3ccc(O)cc3)C(=O)C2=O)N(Cc2ccccc2)C1=O	none (no result: DTT redox prof, Lmaj promast, T cruzi repl, Lipid droplet)
COc1ccc(-c2nnn(CC(=O)N(CC(=O)NCCC(C)C)c3ccccc3)n2)cc1OC	Lmaj promast 73.5 (no result: Lipid droplet)
COc1cccc(CNS(=O)(=O)c2c(C)[nH]c(C)c2C(=O)N2CCCCC2)c1	none (no result: DTT redox prof, Lmaj promast)
CCSc1nnc(NC(=O)C2Cc3ccccc3CN2S(=O)(=O)CC)s1 (centres undefined)	none
COc1ccc(NC(=S)N(CCCN2CCCCCC2)Cc2cccs2)cc1	Lmaj promast 97
COc1ccc(C(=O)C[n+]2cc(-c3ccc(OC)cc3)n3c2CCCC3)cc1	Lmaj promast 99, T cruzi repl 62!
O=C(COC(=O)c1cccc(Br)c1)NCC1CCCO1 (centres undefined)	none (no result: DTT redox prof, Lmaj promast, T cruzi repl, Lipid droplet)
CCCCn1c(N)c(N(CC(C)C)C(=O)c2cccs2)c(=O)[nH]c1=O	none (no result: DTT redox prof, Lmaj promast, Lipid droplet)
CCCOc1ccc(/C=N/NC(=S)Nc2ccccc2[N+](=O)[O-])c(O)c1	Lmaj promast 98 (no result: MPTP block)
CC1C(=O)OC2C1CCC1(C)CCC(=O)C(C)C21 (centres undefined)	T cruzi repl 55 (no result: DTT redox prof, Lmaj promast)
O=C(NCC1CCCO1)C(c1cccs1)N(C(=O)c1ccc(-c2ccccc2)[nH]1)C1CCCC1 (centres undefined)	Lmaj promast 92
COc1ccc(-c2c[n+](CC(=O)c3cccs3)c3n2CCC3)cc1	none (no result: DTT redox prof, Lmaj promast)
C=CCn1c(COc2ccccc2)nnc1SC(C)C(=O)N/N=C/c1cc(Cl)ccc1O (centres undefined)	Lmaj promast 98 (no result: T cruzi repl)
O=C(Nc1nc2ccccc2s1)C1CCCN1S(=O)(=O)c1ccc(Cl)cc1 (centres undefined)	Lmaj promast 99
CC1(C)CC(N2CCN(Cc3ccccc3)CC2)=CC(=[N+]2CCCCC2)C1	T cruzi repl 62 (no result: DTT redox prof, Lmaj promast)
CCN(CC)S(=O)(=O)c1ccc(NC(=S)NC(=O)C(C)C)cc1	Lmaj promast 72
CC1CN(N=Cc2ccc([N+](=O)[O-])o2)C(=N)O1 (centres undefined)	none (no result: DTT redox prof, Lmaj promast, T cruzi repl, Lipid droplet)
COc1cc([N+](=O)[O-])ccc1NC(=O)CSc1nc2ccccc2n1-c1ccccc1	Lmaj promast 91.7 (no result: MPTP block)
COc1ccccc1NC(=O)CSc1nc2n[nH]c(C)c2c(=N)n1-c1ccccc1Cl	Lmaj promast 65
Cc1cc(C)c(C)c(S(=O)(=O)NCc2ccc(C(=O)N3CCCCC3)cc2)c1C	none
COc1ccc(-c2csc3nc(C)nc(N4CCN(c5ccc(C(C)=O)cc5)CC4)c23)cc1OC	none
CCCCCCCn1c2c(c(=N)c3ccccc31)CCC2	Lmaj promast 100, T cruzi repl 67
O=C(Nc1nc2ccccc2n1CCN1CCOCC1)c1cn(-c2ccccc2)nc1-c1ccccc1	Lmaj promast 96, T cruzi repl 66 (no result: Lipid droplet)
CC(C)c1cccc(C(C)C)c1NC(=O)CNCc1ccccc1F	Lmaj promast 60 (no result: DTT redox prof)
COC(=O)c1cc(OC)nc2ccc(Br)cc12	none (no result: DTT redox prof, Lmaj promast)
O=C(NCCCN1CCOCC1)c1sc2cc(F)ccc2c1Cl	Lmaj promast 93
O=C(/C=C/Sc1ccccc1)c1ccccc1	Lmaj promast 58.5 (no result: Lipid droplet)
O=C(CCl)N1CCN2C(=O)c3ccccc3C12c1ccc(Cl)cc1 (centres undefined)	Lmaj promast 100
O=C(CCS(=O)(=O)c1ccccc1)Nc1ccc(Cl)cn1	none (no result: DTT redox prof, Lmaj promast)
COc1ccc(C(=O)c2ccc(N3CCN(C(=O)c4ccc(F)cc4)CC3)c(F)c2)cc1Br	T cruzi repl 61 (no result: Lipid droplet)
Nc1ncnc(Oc2cccc3cccnc23)c1[N+](=O)[O-]	Lmaj promast 96.3
CC(C)N(c1ccccc1)c1ccc(NC(=O)COC(=O)CCN2C(=O)c3cccc([N+](=O)[O-])c3C2=O)cc1	none
COc1cccc(OCCCN2CCCCC2)c1	Lmaj promast 96 (no result: Lipid droplet)

Source: PubChem
